Source: PubChem BioAssay (NMMLSC)
The list is not random: actives were taken first. Their share in the collection is about 2.3%.
MEKK2 mut-MEK5 = MEK5 binding signal on mutant MEKK2 PB1, primary screen, biochemical, multiplex bead flow cytometry, Alexa488-MEK5. 290,000 compounds, 0.35% hits. percent response, % at 10 µM. AID 1530, 2009. Alexa488-MEK5 binding to MEKK2 mutant; in the data active = percent response above about 24%, passing the limit was not always enough
Arrestin-AP2 inh = inhibitors of beta-arrestin/AP2 binding, primary screen, biochemical, GPCR trafficking, flow cytometry. beta-arrestin 1 C-terminal peptide binding to AP2 beta2-adaptin appendage (human). FITC-arrestin peptide / GST-AP2 beads; AP2 beta2 appendage carries R879A mutation. inhibition, % at 10 µM. 340,000 compounds, 0.31% hits;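 active = inhibition above a set limit, near 3 SD of compounds lacking own fluorescence, cut at about 54% in these data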;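 also: plate controls were DMSO wells for no effect and 5 µM unlabelled arrestin peptide for full effect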
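System: GST-tagged AP2 beta2-adaptin appendage (R879A) on 4 µm glutathione beads / Reagent: FITC-arrestin peptide, 50 nM / Detection: HyperCyt-sampled flow cytometry, FL1 channel, ex 488/em 535 nm / Timing: 12 min plus 1 h, RT / Buffer or medium: PBS plus Tween 20 (0.05%) and BSA (0.1%)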
MEKK2wt PB1 HTS = modulators of MEK5 binding to wildtype MEKK2, primary screen, biochemical, multiplex bead flow cytometry, Alexa488-MEK5 | Mitogen-activated protein kinase kinase kinase 2 (Homo sapiens), Q9Y2U5 | binding response (% of control), % at 10 µM | 290,000 compounds, 1.1% hits | Alexa488-MEK5 binding to MEKK2 WT; actives lie on both sides; in the data active = binding response below about 67% or above about 130%
MEKK3 PB1 HTS = modulators of MEKK3-MEK5 PB1 binding, primary screen, biochemical, wildtype MEKK3, multiplex bead flow cytometry, Alexa488-MEK5 | Mitogen-activated protein kinase kinase kinase 3 (Homo sapiens), Q99759 | bead-based flow cytometry, Alexa488-MEK5 binding to MEKK3; actives lie on both sides; 0 = blocked by unlabeled MEK5, 100 = vehicle | binding response (% of control), % at 10 µM | 290,000 compounds, 1.4% hits;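 active = binding response more than 3 SD above or below the average of its plate-row segment, actives on both sides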;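 also: Alexa488 bead fluorescence after subtracting the streptavidin-only scavenger bead signal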
Target sequence (Q99759 whole entry, looked up): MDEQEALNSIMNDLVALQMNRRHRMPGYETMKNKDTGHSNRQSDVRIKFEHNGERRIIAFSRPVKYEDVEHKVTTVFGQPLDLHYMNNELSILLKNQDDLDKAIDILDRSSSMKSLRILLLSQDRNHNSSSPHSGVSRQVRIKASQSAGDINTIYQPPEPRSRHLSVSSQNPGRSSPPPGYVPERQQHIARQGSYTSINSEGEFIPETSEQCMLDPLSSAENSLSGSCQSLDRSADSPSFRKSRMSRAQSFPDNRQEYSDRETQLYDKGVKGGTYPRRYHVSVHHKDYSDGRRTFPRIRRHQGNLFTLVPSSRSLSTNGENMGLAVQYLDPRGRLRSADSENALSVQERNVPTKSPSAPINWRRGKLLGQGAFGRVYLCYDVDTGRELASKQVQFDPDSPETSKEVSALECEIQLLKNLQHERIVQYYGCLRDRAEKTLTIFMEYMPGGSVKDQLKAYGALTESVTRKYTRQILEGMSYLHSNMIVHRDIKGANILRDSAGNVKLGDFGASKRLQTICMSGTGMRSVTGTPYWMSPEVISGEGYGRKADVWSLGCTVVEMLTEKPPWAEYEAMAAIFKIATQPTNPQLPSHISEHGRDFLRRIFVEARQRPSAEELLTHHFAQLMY
MEKK2wt confirm = modulators of MEK5 binding to wildtype MEKK2, confirmation, biochemical, single concentration, multiplex bead flow cytometry | shares compounds with MEKK3 PB1 HTS | Alexa488-MEK5 binding to MEKK2 WT; actives lie on both sides | binding response (% of control), % at 10 µM | 5,900 compounds, 2.4% hits | AID 1892, 2009; in the data active = binding response below about 16% or above about 210%; inactive = in between
MEKK2mut confirm = mutant MEKK2 PB1-MEK5 binding signal retest – biochemical, single concentration, multiplex bead flow cytometry, confirmation; 5,900 compounds, 2% hits; shares compounds with MEKK3 PB1 HTS; Alexa488-MEK5 binding to MEKK2 mutant; percent response, % at 10 µM; in the data active = percent response mostly above about 71%, no sharp cut-off; inactive = mostly below about 38%;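 also: higher means compound restores mutant binding toward wildtype level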
MEKK3 confirm = MEKK3 wild-type PB1 binding to MEK5, inhibitors, confirmation, biochemical, bead multiplex flow cytometry, single concentration, wildtype; shares compounds with MEKK3 PB1 HTS; Alexa488-MEK5 binding to MEKK3; hits give low values; binding response (% of control), % at 10 µM; 5,900 compounds, 1.8% hits; AID 1894, 2009;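 active = binding response below 72% of control, or above a set upper limit, though filed actives all read lower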;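 also: 100% = DMSO only wells and 0% = binding blocked by excess unlabeled MEK5; lower values mean stronger disruption of MEK5 binding to MEKK3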
* marks the source's active call; other numbers are inactive results; · = not tested or not shown; ! = not confirmed by another sample; [ ] = remark or other dose.

SMILES	MEKK2 mut-MEK5	Arrestin-AP2 inh	MEKK2wt PB1 HTS	MEKK3 PB1 HTS	MEKK2wt confirm	MEKK2mut confirm	MEKK3 confirm
COc1cc(NC(=O)c2cccc(S(=O)(=O)N3CCCCC3)c2)cc(OC)c1OC	·	-6	·	·	·	·	·
CCCCOP(=O)(OCCCC)C(Nc1ccccc1)c1ccc2c(c1)OCO2 (stereo not given)	1	-8	113	144*	99	0	102
CCOC(=O)C1CCN(c2c(NCc3ccc(C(=O)Nc4ccc(C)cc4)cc3)c(=O)c2=O)CC1	-12	34	79	72	·	·	·
Cc1nc(-c2ccccn2)nc(SCC(=O)c2ccc(F)cc2)c1Cl	31	13	113	134*	103	-1	97
O=C(c1cccc([N+](=O)[O-])c1)N1CCN(c2ncccn2)CC1	32*	9	98	106	101	-4	100
NC1=NC2(CCCCC2)N=C(Nc2ccc(Br)cc2)N1	36	-3	141*	107	120	6	101
CCc1cc(=O)oc2cc(OCC(=O)NC3CC(C)(C)NC(C)(C)C3)ccc12	4	-14	111	103	·	·	·
COc1ccc(NCc2n[nH]c(=O)c3ccccc23)cc1	-2	1	97	97	·	·	·
CCOC(=O)N1CCN(C(=O)CSc2nc(=O)n3ccc(C)cc3n2)CC1	·	2	·	·	·	·	·
CCCN1C(=O)/C(=C\C=C2/Sc3ccccc3N2CCO)SC1=S	-17	-8	33*[inhibitor]	68*[inhibitor]	90	-8	96
C=CCn1cnc2c(nnn2-c2ccc(C)c(C)c2)c1=O	-72	-1	1.0*[inhibitor]	2.0*[inhibitor]	97	-5	101
O=C(O)COc1ccccc1/C=N/NC(=O)CSc1nc2ccccc2n1Cc1ccc(Cl)cc1	-28	-14	57	50*[inhibitor]	103	6	106
Cc1nnc(SCC(=O)Nc2nccs2)n1C(C)C	-7	-8	95	95	·	·	·
Cc1ccc(C)c(CNc2ccc(S(=O)(=O)N3CCCCC3)cc2)c1	·	-1	·	·	·	·	·
COc1cc(C(C(=O)NC(C)(C)C)N(Cc2ccc3c(c2)OCO3)C(=O)c2cnccn2)cc(OC)c1OC (stereo not given)	-14	3	58	40*[inhibitor]	101	-2	100
CCn1c(-c2cc(-c3cc(OC)ccc3OC)nc3ccccc23)n[nH]c1=S	-12	-1	88	92	·	·	·
O=C(Nc1ccc(Cl)c(Cl)c1)c1ccc(Cl)c(Cl)c1	56*	-5	162*	97	142	16	105
O=C(CN1CCCCC1)N1CCCc2c1c(=O)oc1ccc(OCc3ccccc3)cc21	8	-2	111	112	·	·	·
O=C(OCCNc1nc(-c2ccccc2)nc2ccccc12)c1ccncc1	7	-6	133	146*	93	-9	88
C#CCOCCOCCOCCNc1nc(N2CCOCC2)nc(N2CCN(C(=O)Cn3cc(CCCCN)nn3)CC2)n1	·	3	·	·	·	·	·
O=c1c(/C=N/N2CCOCC2)c(C(F)(F)F)[nH]n1-c1ccccc1	-2	4	96	95	·	·	·
O=C1CCc2ccc(OCCCCN3CCN(c4cccc(Cl)c4Cl)CC3)cc2N1	15	5	177*!	113	1.0*[inhibitor]	-29	1.0*
Cn1c(SCc2nc3ccccc3n2CCO)nc2ccccc21	7	5	125	125*	105	1	104
CCOC(=O)CSc1nc2cc(C)ccc2cc1C#N	-5	-9	101	103	·	·	·
